Publication PMC11600146 (JACS Au, 2024)
≈ marks a conversion by molar mass, not a printed value. Entries after “also recorded” stand apart in the source; their conditions may differ.

How the values were obtained:
[1] = system: E. coli 25922; experiment: MIC assay, broth microdilution; assay type: cell-based; settings: Escherichia coli, 25922, 22 h, read-out: E. coli 25922 MIC (μg/mL)
[2] = system: K. pneumoniae 10031; experiment: MIC assay, broth microdilution; assay type: cell-based; settings: Klebsiella pneumoniae, 10031, 22 h, read-out: K. pneumoniae 10031 MIC (μg/mL)
Outline: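 Broth microdilution adapted from NCCLS methods. Overnight cultures were diluted to OD600 0.006 in cation-adjusted Mueller–Hinton medium with 7% DMSO and incubated with a range of test compound concentrations at 37 °C for 22 h. MTT (5 mg/mL) was added for 3 h, solubilized with 2-propanol, and read as the absorbance difference at 570 and 690 nm. MIC was the lowest concentration with readings within 4-fold of bacteria-free wells.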

[3] = target: T1, K. pneumoniae LpxH (Klebsiella pneumoniae, UniProt A6T5R0); experiment: LpxE-coupled LpxH activity assay; assay type: biochemical
T1 sequence (A6T5R0 1-240): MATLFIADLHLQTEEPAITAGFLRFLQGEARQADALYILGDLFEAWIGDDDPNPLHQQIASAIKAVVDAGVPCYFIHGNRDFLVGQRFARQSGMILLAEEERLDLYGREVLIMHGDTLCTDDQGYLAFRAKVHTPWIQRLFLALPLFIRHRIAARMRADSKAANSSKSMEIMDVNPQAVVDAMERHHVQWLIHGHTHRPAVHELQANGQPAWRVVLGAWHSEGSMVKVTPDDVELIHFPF
Outline: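 LpxE-coupled assay with GB1-K. pneumoniae LpxH-His10, 10 ng/mL final (1 ng/mL for two analogs, with an extended time course), 100 μM UDP-DAGn. Buffer: Tris-HCl pH 8.0, BSA, Triton X-100, 1 mM MnCl2, DTT, 10% DMSO. Reaction at 37 °C; time-point aliquots quenched with 5 mM EDTA, then A. aeolicus LpxE 5 μg/mL for 30 min, formic acid, malachite green, A620. Triplicates. IC50 from dose–response fit; Ki = IC50/(1+[S]/KM), KM 68.1 μM.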

[4] = system: E. coli 25922; experiment: Spontaneous resistance development; assay type: cell-based
Outline: (§1)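 Five to six colonies per strain, from antibiotic-free LB agar, grown to OD 1 and concentrated tenfold. […] Colonies repassaged on fresh 8× MIC plates for 48 h, counted and sequenced. Frequency is resistant growth divided by initial inoculum density.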

[5] = system: HepG2 cells; experiment: In vitro cytotoxicity, CellTiter-Glo 2.0 cell viability assay; assay type: cell-based; settings: HepG2, 100 μM (63 μg/mL), 24 h
[6] = system: HEK293 cells; experiment: as above; assay type: cell-based
[7] = target: T2, E. coli LpxH (Escherichia coli, UniProt P43341); experiment: LpxE-coupled LpxH activity assay; assay type: biochemical
T2 sequence (P43341 1-240): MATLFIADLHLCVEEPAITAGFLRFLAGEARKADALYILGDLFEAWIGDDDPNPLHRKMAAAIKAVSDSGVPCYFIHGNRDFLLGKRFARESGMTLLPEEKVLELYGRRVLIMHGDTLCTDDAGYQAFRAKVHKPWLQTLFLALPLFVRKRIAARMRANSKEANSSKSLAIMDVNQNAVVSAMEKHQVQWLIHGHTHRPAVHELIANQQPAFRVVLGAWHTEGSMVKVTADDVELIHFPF
Outline: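 LpxE-coupled assay with GB1-E. coli LpxH-His10 (10 ng/mL in 2× enzyme/inhibitor mix; 0.5 ng/mL final for two analogs, with a longer time course). Mixes were preincubated 10 min at 37 °C and quenched with EDTA, then LpxE 30 min, malachite green, A620. Run in triplicate. IC50 fitted; Ki from competitive equation, KM 61.7 μM.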

[8] = system: K. pneumoniae 10031; experiment: Time-kill kinetics; assay type: cell-based
[9] = system: K. pneumoniae 10031; experiment: Spontaneous resistance development; assay type: cell-based
Outline: as §1

## CC(=O)N1CCc2cc(S(=O)(=O)N3CCN(c4cc(C(F)(F)F)cc(Cl)n4)CC3)ccc21 [JH-LPH-92]
[1]
  MIC: > 64 µg/mL
[2]
  MIC: 0.08 µg/mL (≈ 0.164 µM)

## CC(=O)N1CCc2cc(S(=O)(=O)N3CCN(c4nccc(C(F)(F)F)n4)CC3)ccc21 [JH-LPH-93]
[3]
  IC50: 100 nM
[2]
  MIC: 1.3 µg/mL (≈ 2.85 µM)

## CN(c1ccccc1C(=O)Nc1ccc(S(=O)(=O)N2CCN(c3cc(C(F)(F)F)cc(Cl)n3)CC2)cc1)S(C)(=O)=O [JH-LPH-107]
[1]
  MIC: 0.31 µg/mL (≈ 0.49 µM)
[3]
  IC50: 0.13 nM
[4]; E. coli 25922, 4× MIC
  Rate of spontaneous resistance mutations @4× MIC: 2.5 × 10^-9
[4]; E. coli 25922, 8× MIC
  Rate of spontaneous resistance mutations @8× MIC: 1.4 × 10^-9
[5]
  cytotoxicity (cell viability): did not cause any significant cytotoxicity; also recorded: no significant cytotoxicity
[6]; HEK293, 100 μM (63 μg/mL), 24 h
  cytotoxicity (cell viability): did not cause any significant cytotoxicity; also recorded: no significant cytotoxicity
[6]; no cytotoxicity at 63 μg/mL in HEK293 or HepG2 versus MICs 0.31 and 0.04 μg/mL
  safety index: > 100 fold
[7]
  IC50: 0.13 nM
[8]; time-kill, regrowth prevented up to 24 h at or above the MIC
  type of antibiotic action: bactericidal
[8]; within 6 h, at or above the MIC
  reduction of bacterial viability: > 1000 fold
[9]; K. pneumoniae 10031, 4× MIC
  Rate of spontaneous resistance mutations @4× MIC: 2.0 × 10^-9
[9]; K. pneumoniae 10031, 8× MIC
  Rate of spontaneous resistance mutations @8× MIC: 9.1 × 10^-10
